Source: PubChem
Compounds with a hit are over-represented: about 2.3% of the library has one in this group of screens.
SKN-1 block – suppressors of acrylamide-induced Pgst-4::GFP reporter in worms, primary screen, SKN-1 inhibitor project, whole organism, uHTS, GFP/RFP fluorescence ratio, strain VP596. C. elegans VP596 Pgst-4::GFP/RFP ratio, 24 h. inhibition, % at 21.8 µM. actives 0.49% (n = 360,000);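 active = interference check ratio from 0.5 to 1.5 plus GFP to RFP signal ratio inhibition reaching or exceeding a fixed threshold, cut at about 30% in these data, passing the limit was not always enough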
MPTP inh – mitochondrial permeability transition pore inhibitors, primary screen, biochemical, isolated mouse mitochondria, absorbance. Ca2+ swelling absorbance, 30 min. inhibition, % at 10 µM. actives 1.4% (n = 360,000);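 active = inhibition of 50% or more, scaled per plate between neutral and stimulator controls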;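 also: 0% = DMSO wells given calcium and 100% = 1 mM EGTA wells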
ATG4B inh – ATG4B protease inhibitors, primary screen, biochemical, fluorescence, uHTS | ATG4B cleavage of LC3-PLA2, NBD-HPC fluorescence, 1 h | inhibition, % at 8.33 µM | actives 0.51% (n = 340,000) | AID 504462, 2011; in the data active = inhibition above about 40%
Target sequence (Q9Y4P1 whole entry, looked up): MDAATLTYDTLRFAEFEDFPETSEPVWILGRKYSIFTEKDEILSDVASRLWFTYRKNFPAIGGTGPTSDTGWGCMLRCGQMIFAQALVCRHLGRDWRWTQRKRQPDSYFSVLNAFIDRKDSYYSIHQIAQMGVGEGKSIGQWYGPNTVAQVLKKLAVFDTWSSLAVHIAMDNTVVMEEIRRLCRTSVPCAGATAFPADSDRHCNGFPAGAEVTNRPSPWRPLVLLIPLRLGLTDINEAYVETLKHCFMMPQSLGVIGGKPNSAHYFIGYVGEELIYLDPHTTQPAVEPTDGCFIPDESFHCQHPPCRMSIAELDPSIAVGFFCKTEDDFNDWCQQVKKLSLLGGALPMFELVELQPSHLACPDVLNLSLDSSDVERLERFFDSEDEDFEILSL
MT1-MMP act inh – blockers of MT1-MMP proenzyme processing, primary screen, HT1080 RFP-PRO-GFP cells, GFP/RFP fluorescence. GFP/RFP ratio fluorescence, overnight; percent of plate control window, DMSO zero. GFP/RFP ratio change, % at 20 µM. actives 0.061% (n = 360,000);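 active = GFP/RFP ratio change of at least 30% with cell ATP level not reduced by more than half and red fluorescence within 50% of control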
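Material – HT1080 RFP-PRO-GFP cells · Control set – DMSO wells and RFP-L50D-GFP cells · Incubation – overnight cell settling, then overnight compound exposure, 37 °C, 5% CO2 · Compound dosing – single-point 20 µM compound, 1% DMSO · Read-out – GFP/RFP fluorescence ratio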
Numbers without * were called inactive.

`CC(C)CN1Cc2cc(-c3cccc(F)c3)ccc2-n2nncc2C1` gave SKN-1 block 24.9, MPTP inh 0.0 and MT1-MMP act inh 0.1.
`Oc1ccc(/C=N/NP(=S)(c2ccccc2)c2ccccc2)cc1` gave SKN-1 block 37.8*, MPTP inh 12.2, ATG4B inh 8.2 and MT1-MMP act inh -2.4.
CNC(=O)Oc1cccc(-c2cn3cc(OC(=O)NC)ccc3n2)c1 was read as SKN-1 block 49.6*, MPTP inh -6.9 and ATG4B inh 2.9.
Screening COC(=O)C1=C(c2ccc(S(C)(=O)=O)cc2)C[C@@H]2CC[C@H]1N2C(=O)NCCCOC(C)C returned SKN-1 block -10.4, MPTP inh 0.4, ATG4B inh 2.7 and MT1-MMP act inh 2.4.
O=C1NC2C(=CC(O)C(O)C2O)c2cc3c(c(O)c21)OCO3 (stereo not given) was read as SKN-1 block 55.4*, MPTP inh -0.2, ATG4B inh -3.6 and MT1-MMP act inh -37.9.
For O=C1NC(=O)N(Cc2ccc(F)cc2)C(=O)/C1=C\C=C\c1ccco1 the results were SKN-1 block -1.5, MPTP inh 0.7, ATG4B inh 8.8 and MT1-MMP act inh -56.6.
Screening Cc1cccc(C)c1-n1nnnc1C(c1ccccc1OC(F)(F)F)N1CCC(n2c(=O)[nH]c3ccccc32)CC1 (stereo not given) returned SKN-1 block 15.2, MPTP inh -0.1 and MT1-MMP act inh -10.7.
`COc1ccc(CN2CCCC(C(=O)c3cccc(Cl)c3)C2)cc1` (stereo not given) gave SKN-1 block 43.2*, MPTP inh 0.6, ATG4B inh 18.4 and MT1-MMP act inh -0.8.
For CN1C(=O)C(=Cc2sc(=O)n(-c3ccccc3)c2N2CCCCC2)C(=O)N(C)C1=O the results were SKN-1 block 38.5*, MPTP inh 0.5, ATG4B inh -6.9 and MT1-MMP act inh -65.5.
For CCCCN1C(=O)/C(=C/C=C/c2ccco2)C(=O)NC1=S the results were SKN-1 block 16.3, MPTP inh -1.0, ATG4B inh 43.7* and MT1-MMP act inh -14.8.
`Cn1ncnc2c(=O)n(C)c(=O)nc1-2` gave SKN-1 block -1.6, MPTP inh 1.2, ATG4B inh 86.2* and MT1-MMP act inh -26.7.
`O=C1C=C(N2CC2)c2ccccc2C1=O` gave SKN-1 block 36.8*, MPTP inh -1.2 and MT1-MMP act inh 19.4.
`Cc1ccccc1N1C(=O)NC(=O)/C(=C\c2cc(Br)c(N3CCOCC3)o2)C1=O` gave SKN-1 block 37.6*, MPTP inh 3.4, ATG4B inh -3.1 and MT1-MMP act inh -122.5.
Screening CN1C(=O)C(=Cc2cc([N+](=O)[O-])ccc2N2CCCCC2)C(=O)N(C)C1=O returned SKN-1 block -10.6, MPTP inh -1.1, ATG4B inh -3.2 and MT1-MMP act inh 1.8.
`Cc1ccccc1N1C(=O)NC(=O)/C(=C/c2ccc(N3CCOCC3)o2)C1=O` gave SKN-1 block 19.2, MPTP inh 0.0, ATG4B inh 6.9 and MT1-MMP act inh -47.5.
Screening CSc1ncc(CN2CCCC(C(=O)c3cccc(Cl)c3)C2)cn1 (stereo not given) returned SKN-1 block 2.9, MPTP inh -4.3, ATG4B inh -11.6 and MT1-MMP act inh -2.4.
`O=C1NC2C(=CC(O)C(O)C2O)c2cc3c(cc21)OCO3` (stereo not given) gave SKN-1 block 39.9*, MPTP inh -1.5, ATG4B inh -1.8 and MT1-MMP act inh -41.8.
O=C1NC2C(O)C(O)C(O)C(O)C2c2cc3c(c(O)c21)OCO3 (stereo not given) was read as SKN-1 block 32.0, MPTP inh 1.5, ATG4B inh -1.9 and MT1-MMP act inh -41.0.
Screening CC1C(=O)CC2(C(C)C)CC12 (stereo not given) returned SKN-1 block 0.2, MPTP inh -1.1 and MT1-MMP act inh 3.7.
Cc1ccc(-n2c(O)c(C=Nc3ccc(S(=O)(=O)N(C)C)cc3)c(=O)[nH]c2=O)cc1 was read as SKN-1 block 33.8*, MPTP inh -0.8, ATG4B inh -7.7 and MT1-MMP act inh -206.7.
c1ccc(C2(NC3=NCCO3)CCCCC2)cc1 was read as SKN-1 block -10.8, MPTP inh -1.4 and MT1-MMP act inh -1.1.
